KDM4C inh: inhibitors of human demethylase GASC-1 KDM4C. Q9H3R0. GST-KDM4C 2-372, H3K9me3 peptide, LANCE TR-FRET. inhibition, % at 12.5 µM. actives 0.15% (n = 96,000). AID 720574;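 active means mean replicate inhibition above about 25%, with at least 55% of replicates also reaching it, limit read from the data, passing the limit was not always enough; inconclusive means only one of those two conditions met; inactive means neither condition met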
Target sequence (Q9H3R0 2-372 limits assumed): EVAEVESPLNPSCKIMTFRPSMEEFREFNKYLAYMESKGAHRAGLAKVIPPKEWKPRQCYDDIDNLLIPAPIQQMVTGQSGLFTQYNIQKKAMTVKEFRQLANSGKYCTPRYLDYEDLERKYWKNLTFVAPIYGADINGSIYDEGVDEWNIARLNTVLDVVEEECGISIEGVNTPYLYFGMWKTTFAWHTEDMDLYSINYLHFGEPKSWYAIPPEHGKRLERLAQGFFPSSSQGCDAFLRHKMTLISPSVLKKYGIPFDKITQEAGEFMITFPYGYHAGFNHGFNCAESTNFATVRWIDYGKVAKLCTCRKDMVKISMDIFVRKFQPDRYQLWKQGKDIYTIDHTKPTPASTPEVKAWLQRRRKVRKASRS
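Material: GST-tagged GASC-1 (JMJD2C) catalytic fragment, aa 2-372. Input: enzyme final amount 10 nM. Medium: HEPES buffer, pH 7.5, plus ascorbate. Reagent: H3K9me3 peptide substrate, Fe(II), 2-oxoglutarate. Doses: single dose. Times: reaction 30 min RT, detection step 1 h RT. Measured by: LANCE TR-FRET. Evaluation: Fall in 671/618 emission ratio as inhibition.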
T cruzi growth-1: inhibitors of T. cruzi proliferation. T. cruzi beta-gal in NIH3T3, GalScreen luminescence, 90 h. inhibition, % at 8.34 µM. AID 624255. actives 5.9% (n = 77,000);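 active means mean inhibition above about 93%, with at least 55% of replicates each passing it, limit read from the data, passing the limit was not always enough; inconclusive means only one of those two conditions holds; inactive means neither condition holds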
Pf Dd2 growth: P. falciparum Dd2 growth inhibition | SYBR Green, 72 h; stronger effect = lower value | activity change, % at 10 µM | actives 2.3% (n = 94,000) | AID 1159554; in the data active means activity change below about -80%; inconclusive means no clear call, values can overlap the other calls
IDH1 R132H inh: blocks human IDH1 R132H reductase activity. actives 0.18% (n = 70,000). diaphorase/resazurin fluorescence, 60 min. inhibition, % at 10 µM. O75874; in the data active means inhibition above about 34%; inconclusive means no clear call, values can overlap the other calls; inactive means below about 11%;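 further: 0% = DMSO and 100% = no enzyme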
Target sequence (O75874 whole entry R132H): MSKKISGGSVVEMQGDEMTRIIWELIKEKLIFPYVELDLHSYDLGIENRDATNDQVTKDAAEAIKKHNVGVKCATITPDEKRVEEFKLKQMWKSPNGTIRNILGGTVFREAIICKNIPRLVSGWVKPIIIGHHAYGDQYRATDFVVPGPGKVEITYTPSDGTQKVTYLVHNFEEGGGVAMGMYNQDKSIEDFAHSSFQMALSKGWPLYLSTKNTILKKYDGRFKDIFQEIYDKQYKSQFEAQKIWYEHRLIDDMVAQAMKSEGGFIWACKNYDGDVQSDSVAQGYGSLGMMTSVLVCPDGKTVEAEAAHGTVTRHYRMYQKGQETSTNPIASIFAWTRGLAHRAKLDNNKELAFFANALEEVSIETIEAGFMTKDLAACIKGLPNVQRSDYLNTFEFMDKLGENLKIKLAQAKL
T cruzi growth-2: Trypanosoma cruzi proliferation inhibition; inhibition, % at 8.35 µM; actives 72% (n = 5,600); shares compounds with T cruzi growth-1; T. cruzi beta-gal in NIH3T3, GalScreen luminescence, 90 h;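 active means mean replicate inhibition above about 95% and at least 55% of replicates individually reaching it, limit read from the data; inconclusive means only one of the two criteria is met; inactive means neither criterion is met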
T cruzi growth-3: Trypanosoma cruzi proliferation inhibition | shares compounds with T cruzi growth-1 | T. cruzi beta-gal in NIH3T3, GalScreen luminescence, 90 h | inhibition, % at 2.09 µM | actives 21% (n = 5,600);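 active means mean inhibition above about 95%, with at least 55% of replicates also reaching it, limit read from the data; inconclusive means meets just one of the two conditions; inactive means meets neither condition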;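 further: plate controls were neutral control median for no effect and positive control median for full effect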
3T3 cytotox: cytotoxicity in mouse NIH/3T3 fibroblasts. shares compounds with T cruzi growth-1. NIH/3T3 viability, CellTiter-Glo ATP luminescence, 90 h. cytotoxicity (signal decrease), % at 8.35 µM. actives 14% (n = 5,600). AID 651742;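 active means mean signal decrease across replicates above about 35% based on untreated-well scatter, with enough replicates individually passing, limit read from the data; inconclusive means no rule stated though some were filed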;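 further: 0% = median of neutral control wells and 100% = median of positive control wells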
3T3 cytotox 2: cytotoxicity in mouse NIH/3T3 fibroblasts | shares compounds with T cruzi growth-1 | NIH/3T3 viability, CellTiter-Glo ATP luminescence, 90 h | inhibition, % at 24.9 µM | actives 56% (n = 5,600) | AID 651744;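 active means mean loss of cell viability signal at or above a set limit, and enough replicates individually reaching it; inconclusive means meets only the mean limit or only the replicate share; inactive means meets neither condition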;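 further: 0% = median of neutral control wells and 100% = median of positive control wells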
Starred values were filed as active, the others as inactive; ? = inconclusive; nt = no result shown; ! = not active in a repeat. This is a sample that favours compounds with a hit; in the whole collection about 5.8% have one here.

SMILES	KDM4C inh	T cruzi growth-1	Pf Dd2 growth	IDH1 R132H inh	T cruzi growth-2	T cruzi growth-3	3T3 cytotox	3T3 cytotox 2
C[C@@H]1CN([C@H](C)CO)S(=O)(=O)c2ccc(-c3cccc(F)c3)cc2O[C@@H]1CN(C)C(=O)c1cccc(F)c1	-1.1	68.6	-29.9	-0.3	nt	nt	nt	nt
C[C@@H]1CCCCO[C@@H](CN(C)C(=O)CCC(F)(F)F)[C@H](C)CN([C@@H](C)CO)C(=O)c2cc(NC(=O)NC3CCCCC3)ccc2O1	-0.3	13.3	3.6	nt	nt	nt	nt	nt
C[C@H](CO)N1C[C@H](C)[C@H](CN(C)S(=O)(=O)c2ccccc2)Oc2ccc(N(C)C)cc2C1=O	19.6	12.7	-10.9	0.6	nt	nt	nt	nt
C[C@@H]1CN([C@H](C)CO)C(=O)c2cc(C#CCN(C)C)cnc2O[C@H]1CN(C)Cc1ccccc1	nt	-112.7	-7.7	-1.4	nt	nt	nt	nt
COC(=O)Nc1ccc2c(c1)N(C(=O)CCN1CCOCC1)c1ccccc1CC2	nt	nt	nt	0.2	nt	nt	nt	nt
O=C(Nc1ccc2c(c1)[C@@H]1C[C@H](CC(=O)N3CCc4ccccc4C3)O[C@@H](CO)[C@@H]1O2)NC1CCCC1	-5.1	nt	-24.0	-1.3	nt	nt	nt	nt
Cc1noc(C)c1S(=O)(=O)Nc1cccc2c1O[C@@H](CN(C)Cc1ccccc1)[C@@H](C)CN([C@H](C)CO)C2=O	-0.1	9.0	14.3	-1.5	nt	nt	nt	nt
CC(=O)N1CC2(C1)[C@H](c1ccccc1)[C@@H](CO)N2C(=O)c1cnccn1	0.4	nt	-1.0	nt	nt	nt	nt	nt
CC(=O)NC[C@@H]1[C@H](c2ccccc2)[C@H](CO)N1C(=O)Cc1cccnc1	-1.0	?	-0.6	nt	-5.3	-15.4	0.2	-15.7
COc1ccccc1CNC(=O)C[C@@H]1CC[C@@H](NC(C)=O)[C@H](CO)O1	-1.4	?	-14.7	-0.3	3.5	-23.8	-14.8	3.3
C[C@H](CO)N1C[C@H](C)[C@H](CN(C)Cc2ccccc2)Oc2cc(C3=CCCCC3)ccc2S1(=O)=O	-1.4	?	-9.1	-2.1	100.4*	70.6	0.3	102.6*
C[C@@H]1CN([C@H](C)CO)C(=O)c2cc(NC(=O)Nc3cccc4ccccc34)ccc2O[C@H]1CN(C)Cc1ccc(C(=O)O)cc1	0.8	nt	3.1	nt	nt	nt	nt	nt
COc1ccc(S(=O)(=O)Nc2ccc3c(c2)CC(=O)N([C@H](C)CO)C[C@@H](C)[C@@H](CN(C)Cc2ccccc2)O3)cc1	-0.5	86.8	-9.0	0.1	nt	nt	nt	nt
CC(C)NC(=O)N(C)C[C@H]1Oc2c(NC(=O)c3ccc(-c4nccs4)cc3)cccc2C(=O)N([C@H](C)CO)C[C@H]1C	0.6	-37.4	-13.0	-12.2	nt	nt	nt	nt
CC(C)NC(=O)N(C)C[C@@H]1Oc2cc(-c3ccncc3)ccc2S(=O)(=O)N([C@H](C)CO)C[C@@H]1C	13.4	?	-11.1	2.9	57.1	20.4	2.5	10.3
C/C=C/c1ccc2c(c1)O[C@@H](CN(C)Cc1ccccc1)[C@@H](C)CN([C@H](C)CO)S2(=O)=O	2.8	99.8	-21.8	-0.5	nt	nt	nt	nt
C[C@H](CO)N1C[C@H](C)[C@@H](CN(C)Cc2ccccc2F)Oc2cc(C3=CCCC3)ccc2S1(=O)=O	5.1	?	-19.5	0.9	97.4*	51.8	-6.9	104.8*
C[C@@H]1CN([C@@H](C)CO)C(=O)c2cc(NC(=O)Nc3ccccc3)ccc2O[C@@H](C)CCCCO[C@H]1CN(C)CC1CCCCC1	-0.7	97.0*	-75.0	2.3	22.8	7.9	-0.7	4.1
COc1ccc(CNC(=O)C[C@@H]2CC[C@H](NS(=O)(=O)c3cccc(OC)c3)[C@@H](CO)O2)cc1	0.4	nt	nt	0.1	nt	nt	nt	nt
CCc1cnc(N2[C@H](C#N)[C@H](c3ccccc3)[C@H]2CO)s1	-0.5	-6.9	26.5	nt	nt	nt	nt	nt
COc1ccc(S(=O)(=O)Nc2ccc3c(c2)CC(=O)N([C@H](C)CO)C[C@@H](C)[C@H](CN(C)Cc2ccc4c(c2)OCO4)O3)cc1	14.4	109.2*	14.2	0.0	107.8*	53.2	1.3	8.2
CCCNC(=O)N1[C@H](C#N)[C@H](c2ccccc2)[C@H]1CO	-0.4	37.2	-39.2	nt	nt	nt	nt	nt
COc1ccc(S(=O)(=O)N(C)C[C@H]2OCCCC[C@H](C)Oc3ccc(NC(=O)Nc4ccccc4)cc3C(=O)N([C@@H](C)CO)C[C@@H]2C)cc1	7.4	104.5*	-76.5	4.4	109.8*	66.5	18.3	7.5
C[C@H](CO)N1C[C@H](C)[C@H](CN(C)S(=O)(=O)c2ccc(F)cc2)Oc2ncc(-c3cccc(C(F)(F)F)c3)cc2C1=O	-0.9	109.0*	-24.8	-3.9	102.0*	59.0	42.3*	53.5*
COc1ccccc1CNC(=O)C[C@H]1CC[C@H](NC(C)=O)[C@H](CO)O1	-1.5	-57.3	1.8	-0.1	nt	nt	nt	nt
SMILES	KDM4C inh	T cruzi growth-1	Pf Dd2 growth	IDH1 R132H inh	T cruzi growth-2	T cruzi growth-3	3T3 cytotox	3T3 cytotox 2
C[C@H]1CN([C@@H](C)CO)C(=O)c2cc(C#CC3(O)CCCC3)cnc2O[C@H]1CN(C)C(=O)C1CCC1	-0.6	47.4	9.7	nt	nt	nt	nt	nt
C[C@@H]1CN([C@H](C)CO)S(=O)(=O)c2ccc(-c3ccc(C#N)cc3)cc2O[C@H]1CN(C)C(=O)Nc1cc(F)ccc1F	15.1	109.4*!	-55.7	nt	78.5	53.3	80.7*	83.0*
C[C@H](CO)N1C[C@H](C)[C@@H](CN(C)S(C)(=O)=O)OCCCC[C@H](C)Oc2ccc(NC(=O)CCC(F)(F)F)cc2C1=O	-0.4	23.7	33.7	nt	nt	nt	nt	nt
CC(C)C#Cc1ccc([C@H]2[C@H]3CN(C(=O)NC(C)C)CCCCN3[C@H]2CO)cc1	-0.7	53.5	11.4	nt	nt	nt	nt	nt
C[C@@H]1CN([C@@H](C)CO)C(=O)c2cc(NC(=O)Nc3ccccc3)ccc2O[C@H]1CN(C)Cc1ccncc1	-0.5	29.1	-0.9	-0.8	nt	nt	nt	nt
C[C@@H]1CN([C@@H](C)CO)C(=O)c2cc(C#CC3(O)CCCC3)cnc2O[C@@H]1CN(C)C(=O)Cc1ccncc1	3.4	-4.9	0.5	nt	nt	nt	nt	nt
C[C@@H]1CN([C@@H](C)CO)C(=O)c2cccc(NS(=O)(=O)c3ccc(Cl)cc3)c2O[C@@H]1CN(C)Cc1ccc(Oc2ccccc2)cc1	-1.7	96.5	-66.7	1.5	nt	nt	nt	nt
COc1ccccc1S(=O)(=O)N(C)C[C@@H]1Oc2cc(C#CCC3CCCC3)ccc2S(=O)(=O)N([C@H](C)CO)C[C@@H]1C	0.4	nt	-45.0	-0.1	nt	nt	nt	nt
COc1ccc(C#Cc2ccc3c(c2)O[C@H](CN(C)C(=O)NC2CCCCC2)[C@@H](C)CN([C@H](C)CO)S3(=O)=O)cc1	-5.5	?	-50.3	0.3	106.3*	62.7	-18.2	32.6*
